The source made the active and inactive calls. The rule behind the calls is not given here.

The test system of test [1] is HCT-15. In words: Induction of apoptosis in human HCT15 cells after 24 hrs by Annexin-V-FITC/propidium iodide staining based flow cytometry. The test is classed as functional, cell-based.
Test [2] has as its system HCT-15. In words: Cytotoxicity against human HCT15 cells after 48 hrs by MTT assay. It counts as functional, cell-based. As to conditions: HCT-15, 48 h. In outline: (§1)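 MTT colorimetric assay. Shikonin and 5-fluorouracil served as reference agents. IC₅₀ obtained by linear regression of each compound's concentration–response curve.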
A short description of test [3]: Cytotoxicity against human HSF cells after 48 hrs by MTT assay. The test is classed as cell-based. In outline:
as §1

The subject of test [4] is HCT-15. In words: Induction of apoptosis in human HCT15 cells assessed as viable cells at 2 uM after 24 hrs by Annexin-V-FITC/propidium iodide staining based flow cytometry (reference value: 90.4%). The test is classed as functional. The settings on record: HCT-15, 24 h, read-out: Activity.
In test [5] the test system is HCT-15. In words: Induction of apoptosis in human HCT15 cells assessed as early apoptotic cells at 1 uM after 24 hrs by Annexin-V-FITC/propidium iodide staining based flow cytometry (reference value: 2.97%). The test is classed as functional.
For test [6], the system named is HCT-15. In words: Induction of apoptosis in human HCT15 cells assessed as increase in Bax protein expression up to 2 uM after 24 hrs by Western blot analysis. It counts as functional, cell-based. In outline: (§2)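 Protein extracted from HCT-15 cells after 24 h at 0, 0.5, 1.0 or 2.0 µM. Bcl-2, Bax and cleaved caspase-3 and -9 immunoblotted, band ratios quantified by densitometry. Student's t-test used.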

The test system of test [7] is HCT-15. In words: Induction of apoptosis in human HCT15 cells assessed as necrotic cells at 2 uM after 24 hrs by Annexin-V-FITC/propidium iodide staining based flow cytometry (reference value: 0.005%). The test is classed as functional.
A short description of test [8]: Induction of NO release in phosphate buffer at pH 7.4 at 0.1 mM measured after 2 hrs in presence of N-acetylcysteine by Griess assay. The test is classed as functional. In outline: (§3)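 Percentage of NO released in vitro measured by Griess assay against a standard curve. Incubation in 0.5 mM N-acetylcysteine, read hourly from 1 to 6 h.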
For another test, the system named is Bel-7402. Briefly: Cytotoxicity against human Bel7402 cells after 48 hrs by MTT assay. The settings on record: Bel-7402, 48 h. It counts as functional, cell-based. The gist of the method: as §1
Test [9] concerns HCT-15. In words: Induction of apoptosis in human HCT15 cells assessed as necrotic cells at 1 uM after 24 hrs by Annexin-V-FITC/propidium iodide staining based flow cytometry (reference value: 0.005%). It counts as functional.
The next test relates to MGC-803. Briefly: Cytotoxicity against human MGC803 cells after 48 hrs by MTT assay. It counts as functional, cell-based. As to conditions: MGC-803, 48 h. In outline:
as §1

For test [10], the system named is HCT-15. Briefly: Induction of apoptosis in human HCT15 cells assessed as downregulation of Bcl2 expression at 2 uM after 24 hrs by Western blot analysis. The test is classed as functional, cell-based. The gist of the method:
as §2

The nature of test [11]: Induction of NO release in phosphate buffer at pH 7.4 at 0.1 mM measured after 3 hrs in presence of N-acetylcysteine by Griess assay. The test is classed as functional. The gist of the method:
as §3

In test [12] the test system is HCT-15. In words: Cell cycle arrest in human HCT15 cells assessed assessed as accumulation at G2/M phase at 0.5 to 1.0 uM after 24 hrs by propidium iodide staining-based flow cytometric method. The test is classed as functional. The settings on record: in the assay text read “accumulation at G1 phase” for “accumulation at G2/M phase”. In outline:
(§4)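 HCT-15 cells seeded in 6-well plates, exposed to 0, 0.5 or 1.0 µM for 24 h, then harvested and stained with propidium iodide. DNA content read by flow cytometry and G1, S and G2/M fractions calculated. Comparison with untreated control by Student's t-test.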

A short description of test [13]: Induction of NO release in phosphate buffer at pH 7.4 at 0.1 mM measured after 1 hr in presence of N-acetylcysteine by Griess assay. It counts as functional. In outline:
as §3

A further test has as its system MCF7. Briefly: Cytotoxicity against human MCF7 cells after 48 hrs by MTT assay. The test is classed as functional, cell-based. The settings on record: MCF7, 48 h. The gist of the method: as §1
Test [14] deals with HCT-15. Briefly: Cell cycle arrest in human HCT15 cells assessed assessed as accumulation at S phase at 0.5 to 1.0 uM after 24 hrs by propidium iodide staining-based flow cytometric method. It counts as functional. As to conditions: in the assay text read “accumulation at G1 phase” for “accumulation at S phase”. In outline: as §4
In test [15] the test system is HCT-15. Briefly: Induction of apoptosis in human HCT15 cells assessed as late apoptotic cells at 2 uM after 24 hrs by Annexin-V-FITC/propidium iodide staining based flow cytometry (reference value: 6.59%). It counts as functional.
The nature of test [16]: Induction of NO release in phosphate buffer at pH 7.4 at 0.1 mM measured after 6 hrs in presence of N-acetylcysteine by Griess assay. It counts as functional. In outline:
as §3

Test [17] concerns HCT-15. Briefly: Induction of apoptosis in human HCT15 cells assessed as necrotic cells at 0.5 uM after 24 hrs by Annexin-V-FITC/propidium iodide staining based flow cytometry (reference value: 0.005%). It counts as functional.
For test [18], the system named is HCT-15. Briefly: Induction of apoptosis in human HCT15 cells assessed as chromatin condensation up to 1.0 uM after 24 hrs by Hoechst 33342 staining-based fluorescence microscopic method. The test is classed as functional, cell-based. The gist of the method:
(§5)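 HCT-15 cells incubated 24 h at 0, 0.5 or 1.0 µM, then stained with Hoechst 33342. Nuclei examined by fluorescence for fragmentation, chromatin condensation and staining intensity.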

The nature of test [19]: Induction of NO release in phosphate buffer at pH 7.4 at 0.1 mM measured after 5 hrs in presence of N-acetylcysteine by Griess assay. It counts as functional. The gist of the method: as §3
Test [20] in a line: Induction of NO release in phosphate buffer at pH 7.4 at 0.1 mM measured after 4 hrs in presence of N-acetylcysteine by Griess assay. It counts as functional. The gist of the method:
as §3

For test [21], the system named is HCT-15. Briefly: Induction of apoptosis in human HCT15 cells assessed as increase in cleaved caspase-3 levels after 24 hrs by Western blot analysis. The test is classed as functional, cell-based. In outline:
as §2

Test [22] deals with HCT-15. Briefly: Induction of apoptosis in human HCT15 cells assessed as nuclear fragmentation up to 1.0 uM after 24 hrs by Hoechst 33342 staining-based fluorescence microscopic method. It counts as functional, cell-based. In outline: as §5
In test [23] the test system is HCT-15. In words: Induction of apoptosis in human HCT15 cells assessed as late apoptotic cells at 0.5 uM after 24 hrs by Annexin-V-FITC/propidium iodide staining based flow cytometry (reference value: 6.59%). The test is classed as functional.
Test [24] concerns HCT-15. Briefly: Cell cycle arrest in human HCT15 cells assessed assessed as accumulation at G1 phase at 1.0 uM after 24 hrs by propidium iodide staining-based flow cytometric method (reference value: 36.7%). It counts as functional. The gist of the method:
as §4

The subject of test [25] is HCT-15. In words: Induction of apoptosis in human HCT15 cells assessed as increase in cleaved caspase-9 levels after 24 hrs by Western blot analysis. The test is classed as functional, cell-based. The gist of the method: as §2
Test [26] has as its system HCT-15. Briefly: Induction of apoptosis in human HCT15 cells assessed as early apoptotic cells at 2 uM after 24 hrs by Annexin-V-FITC/propidium iodide staining based flow cytometry (reference value: 2.97%). The test is classed as functional.
Test [27] relates to HCT-15. Briefly: Induction of apoptosis in human HCT15 cells assessed as viable cells at 1 uM after 24 hrs by Annexin-V-FITC/propidium iodide staining based flow cytometry (reference value: 90.4%). It counts as functional. The settings on record: HCT-15, 24 h, read-out: Activity.
Test [28] deals with HCT-15. In words: Induction of apoptosis in human HCT15 cells assessed as early apoptotic cells at 0.5 uM after 24 hrs by Annexin-V-FITC/propidium iodide staining based flow cytometry (reference value: 2.97%). It counts as functional.
Test [29] relates to HCT-15. In words: Induction of apoptosis in human HCT15 cells assessed as late apoptotic cells at 1 uM after 24 hrs by Annexin-V-FITC/propidium iodide staining based flow cytometry (reference value: 6.59%). The test is classed as functional.
In test [30] the test system is HCT-15. Briefly: Induction of apoptosis in human HCT15 cells assessed as viable cells at 0.5 uM after 24 hrs by Annexin-V-FITC/propidium iodide staining based flow cytometry (reference value: 90.4%). It counts as functional. As to conditions: HCT-15, 24 h, read-out: Activity.
In test [31] the test system is HCT-15. In words: Cell cycle arrest in human HCT15 cells assessed assessed as accumulation at G1 phase at 0.5 uM after 24 hrs by propidium iodide staining-based flow cytometric method (reference value: 36.7%). It counts as functional. In outline:
as §4

As to `COc1cc(C(=O)SC(CC=C(C)C)c2cc(OC)c3c(c2OC)/C(=N/O)C=C/C3=N\O)cc(OC)c1OC` (stereo unspecified), the Activity result in the test on HCT-15 [1] is “Dose-dependent effect”; in the test with HCT-15 [5] it was 18.3%; in the test with HCT-15 [7], 0.088%; in test [8], 0.063%; in the test on HCT-15 [9], 0.021%; in test [11], 0.076%. For the same compound, the Activity in [13] was 0.049%; in the test with HCT-15 [15] it was 57.3%; in [16] it was 0.079%; in the test on HCT-15 [17], 0.018%; in [19], 0.084%; in test [20], 0.091%. In addition, the Activity entry in the test with HCT-15 [21] was “Dose-dependent effect”; in the test on HCT-15 [23] it was 9.43%; in the test with HCT-15 [24], 49.9%; in the test on HCT-15 [25] it was “Dose-dependent effect”; in the test with HCT-15 [26], 20.1%; in the test with HCT-15 [28] it was 4.56%. For the same compound, the Activity with HCT-15 [29] came to 23.7%; in the test on HCT-15 [31], 44.1%. Moreover, the IC50 is 0.27 µM in the test with HCT-15 [2]; more than 50 µM in test [3]; 0.45 µM with Bel-7402; 0.86 µM in the test with MGC-803; 9.23 µM in the test on MCF7. The viability at 2 µM in the test with HCT-15 [4] turned out to be 22.4%. Also, the outcome in the test on HCT-15 [6], in the test with HCT-15 [10], in the test with HCT-15 [12], in the test with HCT-15 [14], in the test with HCT-15 [18] and with HCT-15 [22] was Active. The viability at 1 µM with HCT-15 [27] is 58%. The viability at 0.5 µM in the test on HCT-15 [30] was 86%.

In the case of `COc1ccc(C(=O)SC(CC=C(C)C)c2cc(OC)c3c(c2OC)/C(=N/O)C=C/C3=N\O)cc1OC` (stereo unspecified), the IC50 in the test with HCT-15 [2] was 0.39 µM; in test [3], more than 50 µM; in the test on Bel-7402, 0.66 µM; in the test with MGC-803, 1.17 µM; with MCF7, 14.9 µM. The Activity in test [8] was found to be 0.05%; in [11] it was 0.063%; in test [13], 0.041%; in test [16], 0.065%; in test [19], 0.073%; in test [20] it was 0.079%.

For `COc1ccc(C(=O)SC(CC=C(C)C)c2cc(OC)c3c(c2OC)/C(=N/O)C=C/C3=N\O)cc1` (stereo unspecified), the IC50 with HCT-15 [2] is 0.61 µM; in test [3], more than 50 µM; with Bel-7402, 1.09 µM; in the test on MGC-803, 0.93 µM; in the test with MCF7, 17.1 µM. In addition, the Activity in [8] was 0.045%; in test [11] it was 0.058%; in test [13] it was 0.038%; in test [16], 0.053%; in test [19], 0.059%; in [20] it was 0.064%.

Turning to `CCCCCCSC(CC=C(C)C)c1cc(OC)c2c(c1OC)/C(=N/O)C=C/C2=N\O` (stereo unspecified), the IC50 in the test with HCT-15 [2] was 3.46 µM; in test [3], more than 50 µM; with Bel-7402 it was 11.7 µM; with MGC-803 it was 6.73 µM; with MCF7, 34.6 µM.

For the compound `COc1cc(C(CC=C(C)C)SC(=O)c2cccs2)c(OC)c2c1/C(=N/O)C=C/C2=N\O` (stereo unspecified), the IC50 with HCT-15 [2] was 1.36 µM; in [3], more than 50 µM; in the test with Bel-7402, 3.04 µM; with MGC-803, 2.75 µM; with MCF7, 23.8 µM.

In the case of `CCCCCCCCCSC(CC=C(C)C)c1cc(OC)c2c(c1OC)/C(=N/O)C=C/C2=N\O` (stereo unspecified), the IC50 is 4.09 µM with HCT-15 [2]; more than 50 µM in test [3]; 13.8 µM in the test on Bel-7402; 9.86 µM in the test on MGC-803; 37.8 µM with MCF7.

For the origin of these results see ChEMBL document CHEMBL4138201, “Synthesis and biological evaluation of sulfur-containing shikonin oxime derivatives as potential antineoplastic agents” (Eur J Med Chem, 2018).
